Measurements reported in ChEMBL document CHEMBL1149894, “Glycosidic constituents of the tubers of Gymnadenia conopsea” (J Nat Prod, 2008).
Activity calls are given as the source filed them. The calls are words filed in the database; no cut-off is given here.

Tests used:
[1] = molecular target: T1, Amine oxidase [flavin-containing] B (Rattus norvegicus, UniProt P19643); assay: Inhibition of rat brain monoamine oxidase B at 10 uM
T1 sequence (P19643 whole entry): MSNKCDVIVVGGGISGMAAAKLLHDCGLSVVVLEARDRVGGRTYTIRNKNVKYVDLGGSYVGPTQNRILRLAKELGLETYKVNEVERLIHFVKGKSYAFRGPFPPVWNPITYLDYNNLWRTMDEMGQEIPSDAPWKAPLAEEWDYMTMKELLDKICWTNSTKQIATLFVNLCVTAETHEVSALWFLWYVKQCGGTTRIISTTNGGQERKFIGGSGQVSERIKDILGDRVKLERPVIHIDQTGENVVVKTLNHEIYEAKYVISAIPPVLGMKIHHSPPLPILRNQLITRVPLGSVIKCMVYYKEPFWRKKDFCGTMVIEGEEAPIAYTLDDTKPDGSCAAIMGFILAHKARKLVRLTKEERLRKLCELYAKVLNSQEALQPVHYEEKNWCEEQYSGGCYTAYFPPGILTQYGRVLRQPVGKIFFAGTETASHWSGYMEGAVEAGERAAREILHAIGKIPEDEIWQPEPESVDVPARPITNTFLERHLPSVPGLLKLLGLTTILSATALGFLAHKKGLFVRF
Procedure, shortened: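 Fresh rat brain homogenized in 9-fold volume of ice-cold PBS and incubated separately with each compound at 10^-5 M. MAO-B activity was determined by quantifying the oxidation product of benzylamine substrate. Pargyline was the positive control. The value is reported as an inhibition rate.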

[2] = molecular target: T2, Acetylcholinesterase (Rattus norvegicus) (UniProt P37136); assay: Inhibition of rat brain AChE at 10 uM by Ellman method
T2 sequence (whole entry): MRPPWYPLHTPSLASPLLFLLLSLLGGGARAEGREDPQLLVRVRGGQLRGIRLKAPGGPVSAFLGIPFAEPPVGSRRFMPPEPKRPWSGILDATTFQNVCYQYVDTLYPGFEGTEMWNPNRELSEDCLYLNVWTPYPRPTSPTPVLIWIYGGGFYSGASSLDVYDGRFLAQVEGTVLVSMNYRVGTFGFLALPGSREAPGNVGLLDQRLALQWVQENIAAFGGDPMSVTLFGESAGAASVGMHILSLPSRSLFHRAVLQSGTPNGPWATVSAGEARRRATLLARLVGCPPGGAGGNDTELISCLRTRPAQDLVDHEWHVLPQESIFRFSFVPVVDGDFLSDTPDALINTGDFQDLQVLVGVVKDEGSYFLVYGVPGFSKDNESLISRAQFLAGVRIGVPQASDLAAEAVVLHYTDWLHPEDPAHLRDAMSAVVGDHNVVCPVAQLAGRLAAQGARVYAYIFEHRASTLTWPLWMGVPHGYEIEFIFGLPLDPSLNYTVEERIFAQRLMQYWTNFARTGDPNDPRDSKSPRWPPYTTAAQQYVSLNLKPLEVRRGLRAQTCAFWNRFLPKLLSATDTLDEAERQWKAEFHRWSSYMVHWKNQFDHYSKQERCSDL
Procedure, shortened: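 Source: fresh rat brain homogenised in 9 volumes of ice-cold PBS, incubated with each test compound separately. Activity measured spectrophotometrically at 25 °C by the Ellman method; test compounds at 10^-5 M; donepezil as positive control; read as percent inhibition.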

SMILES | Activity [1] | Activity [2]
CC(C)C[C@](O[C@@H]1O[C@H](CO)[C@@H](O)[C@H](O)[C@H]1O)(C(=O)OCc1ccc(O[C@@H]2O[C@H](CO)[C@@H](O)[C@H](O)[C@H]2O)cc1)[C@H](O)C(=O)OCc1ccc(O[C@@H]2O[C@H](CO)[C@@H](O)[C@H](O[C@@H]3O[C@H](CO)[C@@H](O)[C@H](O)[C@H]3O)[C@H]2O)cc1 | Not Active | inactive
CC(C)C[C@](O)(C(=O)OCc1ccc(O[C@@H]2O[C@H](CO)[C@@H](O)[C@H](O)[C@H]2O)cc1)[C@H](O)C(=O)OCc1ccc(O[C@@H]2O[C@H](CO[C@@H]3O[C@H](CO)[C@@H](O)[C@H](O)[C@H]3O)[C@@H](O)[C@H](O)[C@H]2O)cc1 | Not Active | inactive
COC(=O)[C@@H](O)[C@](O)(CC(C)C)C(=O)OCc1ccc(O[C@@H]2O[C@H](CO)[C@@H](O)[C@H](O)[C@H]2O)cc1 | Not Active | inactive
CC(C)C[C@](O[C@@H]1O[C@H](CO)[C@@H](O)[C@H](O)[C@H]1O)(C(=O)OCc1ccc(O[C@@H]2O[C@H](CO)[C@@H](O)[C@H](O)[C@H]2O)cc1)C(O)C(=O)OCc1ccc(O[C@@H]2O[C@H](CO)[C@@H](O[C@H]3O[C@H](CO)[C@@H](O)[C@H](O)[C@H]3O)[C@H](O)[C@H]2O)cc1 (stereo partly drawn) | Not Active | inactive
OCc1ccc(O[C@@H]2O[C@H](CO)[C@@H](O[C@H]3O[C@H](CO)[C@@H](O)[C@H](O)[C@H]3O)[C@H](O)[C@H]2O)cc1 | Not Active | inactive
OCc1ccc(O[C@@H]2O[C@H](CO)[C@@H](O[C@@H]3O[C@H](CO)[C@@H](O)[C@H](O)[C@H]3O)[C@H](O)[C@H]2O)cc1 | Not Active | inactive
OCc1ccc(O[C@@H]2O[C@H](CO)[C@@H](O)[C@H](O[C@@H]3O[C@H](CO)[C@@H](O)[C@H](O)[C@H]3O)[C@H]2O)cc1 | Not Active | inactive
CCOCc1ccc(O[C@@H]2O[C@H](CO)[C@@H](O)[C@H](O[C@@H]3O[C@H](CO)[C@@H](O)[C@H](O)[C@H]3O)[C@H]2O)cc1 | Not Active | inactive
CC(C)C[C@](CC(=O)OCc1ccc(O[C@@H]2O[C@H](CO)[C@@H](O)[C@H](O)[C@H]2O)cc1)(O[C@@H]1O[C@H](CO)[C@@H](O)[C@H](O)[C@H]1O)C(=O)O | Not Active | inactive
